The source made the active and inactive calls. No cut-off for these calls is given here.

By IC50 is commonly meant the concentration that inhibits the measured activity by half. Read a low IC50 as inhibition by little substance. For orientation: Ki means a dissociation constant, usually derived from enzyme kinetics or from competition with a known ligand. As usually defined, the inhibition is how much of the control response was suppressed. What is called EC50 is the concentration needed to bring the measured effect to its halfway point.

Assay [1] concerns the target T1, Kallikrein-7 (Homo sapiens, UniProt P49862). The experiment in a line: Inhibition of human KLK7 using Suc-Leu-Leu-Val-Tyr-AMC as substrate after 15 mins by fluorescence assay. Summed up: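 Recombinant KLK7 at 7.6 nM, final, with 40 µM Suc-LLVY-AMC in pH 8.0 buffer of 50 mM Tris-HCl, 0.01% Tween 20, 1 M NaCl, 2% DMSO. Enzyme preincubated 15 min with compound, then hydrolysis followed for 15 min at 37 °C, ex 360 / em 460 nm. Run in triplicate. Initial rates taken relative to untreated enzyme; IC50 fitted to hyperbolic or Hill equation.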
Target sequence in this assay (P49862 whole entry): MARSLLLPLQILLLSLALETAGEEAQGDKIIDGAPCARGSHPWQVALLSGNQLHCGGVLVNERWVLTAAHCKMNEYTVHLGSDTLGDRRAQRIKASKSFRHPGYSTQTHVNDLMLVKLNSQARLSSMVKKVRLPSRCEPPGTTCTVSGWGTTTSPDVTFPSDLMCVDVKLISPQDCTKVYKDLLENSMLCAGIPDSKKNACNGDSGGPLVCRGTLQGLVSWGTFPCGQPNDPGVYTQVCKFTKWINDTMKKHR

Assay [2] has as its target T1, Kallikrein-7. The experiment in a line: Competitive inhibition of human KLK7 using Suc-Leu-Leu-Val-Tyr-AMC as substrate by Lineweaver-Burk plot analysis.
Target sequence in this assay (P49862 whole entry): as above
The target of assay [3] is Kallikrein-5 (Homo sapiens) (UniProt Q9Y337). The experiment in a line: Inhibition of human KLK5 using Boc-Val-Pro-Arg-AMC as substrate at 50 uM after 15 mins by fluorescence assay. Summed up:
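KLK5 at 0.6 nM, final, with 100 µM Boc-VPR-AMC in pH 8.0 buffer of 50 mM Tris-HCl, 0.01% Tween 20, 150 mM NaCl, 2% DMSO. Compound at 50 µM preincubated 15 min with enzyme. Fluorescence then read 15 min at 37 °C, ex 360 / em 460 nm. Inhibition taken from initial rates versus untreated control.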

Assay [4] has as its target T2, Kallikrein-8 (Homo sapiens) (UniProt O60259).
T2 sequence (whole entry): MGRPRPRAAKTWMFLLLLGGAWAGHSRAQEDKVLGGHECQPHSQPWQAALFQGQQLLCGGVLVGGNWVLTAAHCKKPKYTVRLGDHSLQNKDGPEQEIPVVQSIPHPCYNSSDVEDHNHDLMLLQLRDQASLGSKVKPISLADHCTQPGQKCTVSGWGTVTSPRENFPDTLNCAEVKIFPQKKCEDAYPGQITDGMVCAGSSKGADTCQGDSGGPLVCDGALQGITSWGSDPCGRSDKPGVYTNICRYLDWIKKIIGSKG
The experiment in a line: Inhibition of human KLK8 using Boc-Val-Pro-Arg-AMC as substrate at 50 uM after 15 mins by fluorescence assay. Summed up:
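KLK8 at 1 nM, final, with 100 µM Boc-VPR-AMC in pH 8.0 Tris-HCl buffer containing 0.01% Tween 20 and 2% DMSO. Compound at 50 µM preincubated with enzyme 15 min. Substrate hydrolysis then monitored 15 min at 37 °C, ex 360 / em 460 nm. Initial rates compared with the untreated enzyme.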

Assay [5] has as its target T3, Kallikrein-14 (Homo sapiens) (UniProt Q9P0G3).
T3 sequence (whole entry): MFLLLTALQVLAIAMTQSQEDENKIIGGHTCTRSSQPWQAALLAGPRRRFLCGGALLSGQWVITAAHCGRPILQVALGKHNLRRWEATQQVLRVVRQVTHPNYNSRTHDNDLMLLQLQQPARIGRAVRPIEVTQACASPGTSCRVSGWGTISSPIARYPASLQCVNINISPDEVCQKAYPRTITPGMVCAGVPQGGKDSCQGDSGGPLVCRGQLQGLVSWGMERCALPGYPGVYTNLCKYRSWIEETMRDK
The experiment in a line: Inhibition of human KLK14 using Boc-Val-Pro-Arg-AMC as substrate at 50 uM after 15 mins by fluorescence assay. Summed up:
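KLK14 at 0.2 nM, final, with 10 µM Boc-VPR-AMC in pH 8.0 buffer of 50 mM Tris-HCl, 0.01% Tween 20, 1 M NaCl, 2% DMSO. Compound at 50 µM preincubated 15 min with enzyme. Fluorescence then read 15 min at 37 °C, ex 360 / em 460 nm. Percent inhibition taken from initial rates relative to control.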

For assay [6], the target named is T1, Kallikrein-7. The experiment in a line: Reversible inhibition of human KLK7 using Suc-Leu-Leu-Val-Tyr-AMC as substrate at 50 uM preincubated for 15 mins followed by 40 fold dilution by fluorescence assay. The essentials:
(§1)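 KLK7 preincubated with inhibitor, 50 µM where stated, for 15 and 60 min at pH 8.0 and 37 °C. Mixture then diluted 40-fold into buffer holding Suc-LLVY-AMC under the routine KLK7 conditions. Residual activity read fluorimetrically, ex 360 / em 460 nm, and compared with the uninhibited enzyme.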
Target sequence in this assay (P49862 30-253 limits assumed): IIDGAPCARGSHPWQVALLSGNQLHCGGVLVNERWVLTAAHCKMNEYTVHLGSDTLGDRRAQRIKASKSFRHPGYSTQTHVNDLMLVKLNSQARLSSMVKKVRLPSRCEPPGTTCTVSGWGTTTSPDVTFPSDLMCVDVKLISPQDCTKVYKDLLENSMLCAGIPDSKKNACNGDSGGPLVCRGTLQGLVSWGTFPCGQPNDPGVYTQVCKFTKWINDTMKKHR

Assay [7] has as its system HeLa. The experiment in a line: Cytotoxicity against human HeLa cells assessed as cell death after 48 to 72 hrs by XTT assay. Type of assay: functional, cell-based. Summed up: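 Cells seeded at 5000/well in DMEM with 10% FBS, penicillin and streptomycin, 37 °C, 5% CO2. Compounds in DMSO added 20 h later, final DMSO 1%; screened at 100 µM, then over a concentration range, at least three wells per condition. Absorbance read at 485 nm after 3 h, viability given relative to DMSO controls, EC50 taken as 50% cell death.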
A general note: Formazan colour is commonly taken as a measure of viable cells.

Assay [8] can be described thus: Cytotoxicity against human PC3 cells assessed as cell death after 48 to 72 hrs by XTT assay. Type of assay: functional, cell-based, PC-3. Summed up: (§2)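 Cells seeded at 5000 per well in DMEM with 10% FBS, penicillin and streptomycin (100 µg/mL each), 37°C, 5% CO2. Compound in DMSO added 20 h after seeding, 1% DMSO final, DMSO-only controls. At least three wells per condition. Viability relative to DMSO; EC50 = concentration giving 50% cell death.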

Assay [9] deals with SW-620. The experiment in a line: Cytotoxicity against human SW620 cells assessed as cell death after 48 to 72 hrs by XTT assay. Type of assay: functional, cell-based. The essentials: as §2
Assay [10] has as its target T1, Kallikrein-7. The experiment in a line: Inhibition of human KLK7 using Suc-Leu-Leu-Val-Tyr-AMC as substrate at 50 uM after 15 mins by fluorescence assay relative to control.
Target sequence in this assay (P49862 30-253 limits assumed): as above
Assay [11] addresses T1, Kallikrein-7. The experiment in a line: Reversible inhibition of human KLK7 using Suc-Leu-Leu-Val-Tyr-AMC as substrate preincubated for 15 to 60 mins followed by 40 fold dilution by fluorescence assay. Summed up: as §1
Target sequence in this assay (P49862 30-253 limits assumed): as above
Setting [12] is: Homo sapiens, HeLa, read-out: EC50.

Kallikrein-5 (Homo sapiens), sequence (Q9Y337 whole entry): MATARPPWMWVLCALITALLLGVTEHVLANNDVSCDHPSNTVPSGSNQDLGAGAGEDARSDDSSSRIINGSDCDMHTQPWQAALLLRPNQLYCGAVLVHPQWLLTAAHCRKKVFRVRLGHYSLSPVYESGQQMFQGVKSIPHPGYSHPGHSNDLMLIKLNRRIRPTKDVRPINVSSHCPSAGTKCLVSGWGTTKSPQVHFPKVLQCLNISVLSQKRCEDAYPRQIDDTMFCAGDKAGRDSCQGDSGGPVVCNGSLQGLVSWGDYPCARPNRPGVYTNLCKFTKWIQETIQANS

`COc1ccc(C2=Nc3nc4ccccn4c3C(=O)[C@H](Cc3ccccc3)N2)cc1OC` displayed an IC50 in assay [1] of 33.5 µM. In assay [2], the affinity, expressed as Ki, was 27 µM. Also, the inhibition entry in assay [3], in [4] and in assay [5] was “inactive” throughout. Besides, the inhibition entry in assay [6] is “Active”. Moreover, the EC50 is 24.3 µM in assay [7] (setting [12]); 64.8 µM in [8] (Homo sapiens, PC-3, read-out: EC50); “Not Active” in assay [9] (sw-620).

For `COc1ccc(C2=Nc3nc4ccccn4c3C(=O)[C@H](CO)N2)cc1OC`, in [10], the inhibition is below 30%.

In the case of `O=C1c2c(nc3ccccn23)N=C(c2ccc([N+](=O)[O-])cc2)N[C@H]1Cc1ccccc1`, in assay [10], the inhibition is below 30%.

Molecule `CC(C)CC1=Nc2nc3ccccn3c2C(=O)[C@H](Cc2ccccc2)N1` yielded an inhibition in assay [10] below 30%.

Regarding `COc1ccc(OC)c(C2=Nc3nc4ccccn4c3C(=O)[C@H](Cc3ccccc3)N2)c1`, the IC50 in [1] was found to be 80.9 µM. Moreover, the EC50 in assay [7] (setting [12]) is 40 µM; in assay [8] (pc-3), “Not Active”; in assay [9] (sw-620) it was “Not Active”.

In assay [10], `COc1ccc(C(=O)N[C@@H](Cc2ccccc2)C(=O)c2c(N)nc3ccccn23)cc1OC` came in with an inhibition below 30%.

In [10], `Nc1nc2ccccn2c1C(=O)[C@H](Cc1ccccc1)NC(=O)CCc1ccccc1` had an inhibition below 30%.

`O=C1c2c(nc3ccccn23)N=C(c2cc(O)ccc2O)N[C@H]1Cc1ccccc1` displayed an inhibition in [10] below 30%.

`O=C1c2c(nc3ccccn23)N=C(c2cccc(O)c2)N[C@H]1Cc1ccccc1`: the IC50 in assay [1] was determined as 125 µM.

In turn, `COc1ccc(C2=Nc3nc4ccccn4c3C(O)[C@H](Cc3ccccc3)N2)cc1OC` (some centres not stated) gave an inhibition in assay [10] below 30%.

Turning to `COc1ccc(C2=Nc3nc4ccccn4c3C(=O)[C@H](Cc3ccc(O)cc3)N2)cc1OC`, the inhibition in [10] was below 30%.

For the molecule `COc1ccc(C2=Nc3nc4ccccn4c3C(=O)[C@H](C)N2)cc1OC`, the inhibition in assay [10] is below 30%.

`Nc1nc2ccccn2c1C(=O)[C@H](Cc1ccccc1)NC(=O)/C=C/c1ccccc1` displayed an inhibition in assay [10] below 30%.

For the molecule `COc1ccc(C2=Nc3nc4ccccn4c3C(=O)[C@H](Cc3ccc(OCc4ccccc4)cc3)N2)cc1OC`, in [10], the inhibition is below 30%.

In assay [10], `O=C1c2c(nc3ccccn23)N=C(c2ccccc2)N[C@H]1Cc1ccccc1` had an inhibition below 30%.

In turn, `Nc1nc2ccccn2c1C(=O)[C@H](Cc1ccccc1)NC(=O)Cc1ccccc1` yielded an IC50 in assay [1] of 149 µM.

Molecule `O=C1Nc2nc3ccccn3c2C(=O)[C@H](Cc2ccccc2)N1` gave an inhibition in assay [10] below 30%.

For `COc1ccc(C2=Nc3nc4ccccn4c3C(=O)[C@H](Cc3ccccc3)N2)cc1`, it took 72 µM to reach half-maximal inhibition in [1] (IC50).

`Nc1nc2ccccn2c1C(=O)[C@H](Cc1ccccc1)NC(=O)c1ccncc1` showed an inhibition in assay [10] below 30%.

`Cc1ccccc1C1=Nc2nc3ccccn3c2C(=O)[C@H](Cc2ccccc2)N1` showed an inhibition in [10] above 30%. Half-maximal inhibition in assay [1] (IC50) required 57 µM. In addition, the inhibition result in assay [11] was “Active”. The Ki in assay [2] was found to be 50.6 µM. In addition, the inhibition result in assay [3], in assay [4] and in assay [5] was “inactive” in each case.

In turn, `Nc1nc2ccccn2c1C(=O)[C@H](Cc1ccccc1)NC(=O)c1ccccc1` yielded an inhibition in assay [10] below 30%.

As to `Cc1ccc(C2=Nc3nc4ccccn4c3C(=O)[C@H](Cc3ccccc3)N2)cc1`, the IC50 in assay [1] was 68 µM.

`Cc1ccccc1C1=Nc2nc3ccccn3c2C(=O)[C@H](Cc2cccc3ccccc23)N1`: in [10], the inhibition was below 30%.

In assay [1], `Cc1ccccc1C1=Nc2nc3ccccn3c2C(=O)[C@@H](Cc2ccccc2)N1` gave a half-inhibitory concentration (IC50) of 95.9 µM.

Take `COc1cc(C2=Nc3nc4ccccn4c3C(=O)[C@H](Cc3ccccc3)N2)cc(OC)c1OC`: in assay [1], the IC50 is 55.7 µM. Also, the EC50 in assay [7] (setting [12]) is 53.8 µM; in assay [8] (pc-3), “Not Active”; in assay [9] (sw-620), “Not Active”.

Take `O=C1c2c(nc3ccccn23)N=C(c2ccccc2O)N[C@H]1Cc1ccccc1`: the inhibition in [10] was below 30%.

In the case of `Cc1ccccc1C(=O)N[C@@H](Cc1ccccc1)C(=O)c1c(N)nc2ccccn12`, the IC50 in [1] was 135 µM.

In [10], `COc1ccc(C2=Nc3nc4ccccn4c3C(=O)[C@H](Cc3ccccc3)N2C)cc1OC` showed an inhibition below 30%.

Molecule `COc1cccc(C2=Nc3nc4ccccn4c3C(=O)[C@H](Cc3ccccc3)N2)c1` returned an inhibition in assay [10] below 30%.

For `O=C1c2c(nc3ccccn23)N=C(c2cccnc2)N[C@H]1Cc1ccccc1`, the inhibition in assay [10] was below 30%.

Molecule `COc1ccccc1C1=Nc2nc3ccccn3c2C(=O)[C@H](Cc2ccccc2)N1` yielded an inhibition in assay [10] below 30%.

`Cc1ccccc1C1=Nc2nc3ccccn3c2C(=O)[C@H](COCc2ccccc2)N1`: in [10], the inhibition was below 30%.

In assay [10], `Cc1cccc(C2=Nc3nc4ccccn4c3C(=O)[C@H](Cc3ccccc3)N2)c1` showed an inhibition below 30%.

Regarding `Nc1nc2ccccn2c1C(=O)[C@H](Cc1ccccc1)NC(=O)c1ccc[nH]1`, the inhibition in [10] is below 30%.

Regarding `O=C1c2c(nc3ccccn23)N=C(c2ccc(Br)cc2)N[C@H]1Cc1ccccc1`, the inhibition in assay [10] was below 30%.

Molecule `Cc1ccccc1C1=Nc2nc3ccccn3c2C(=O)[C@H](C)N1` returned an inhibition in [10] below 30%.

For the molecule `COc1ccc(C2=Nc3nc4ccccn4c3C(=O)[C@H](COCc3ccccc3)N2)cc1OC`, in assay [10], the inhibition is below 30%.

`Cc1ccc(C2=Nc3nc4ccccn4c3C(=O)[C@H](Cc3ccccc3)N2)c(C)c1` returned an IC50 in assay [1] of 83.9 µM. For the same molecule, the EC50 result in assay [7] (hela) was “Not Active”; in assay [8] (pc-3), “Not Active”; in [9] (Homo sapiens, SW-620, read-out: EC50), 67.8 µM.

On to `Nc1nc2ccccn2c1C(=O)[C@H](Cc1ccccc1)NC(=O)c1ccccn1`, for which, in assay [10], the inhibition was below 30%.

Values taken from ChEMBL document CHEMBL3407351, “Pyrido-imidazodiazepinones as a new class of reversible inhibitors of human kallikrein 7” (Eur J Med Chem, 2015).
